Experimental data from article PMC11094580 (EFSA Journal, 2024).
Like-named read-outs stand apart in the source and are kept apart here.

Tests used:
[1] = Octanol/water partition coefficient; format: physicochemical
Stability as powder = format: physicochemical; conditions: room temperature (~ 22°C), long-term
Procedure, shortened: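 The solid was held under accelerated conditions (45°C) and under normal storage at room temperature.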

Stability in solution = format: physicochemical
Procedure, shortened: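 Test compound was dissolved at 10 g per 100 g propylene glycol and stored at 25 ± 2°C and 60 ± 5% RH, with sampling at 1, 2, 3 and 4 months; recovery was the read-out. Separately, aqueous buffer solutions (50 mg/kg) at pH 3, 5 and 7 were incubated at 90°C as accelerated testing.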

Wistar rats [2] = assay: In vivo micronucleus assay in peripheral blood; design: species or system rat
Sprague Dawley rats = assay: Dose range-finding study for the EOGRT study, dietary; format: in vivo, rat
[3] = ref Rebello et al. (2020), cited from earlier work
[4] = ref Bugianesi et al. (2002), cited from earlier work
[5] = 24 h urine, ref Aschoff et al. (2016), cited from earlier work
[6] = human volunteers; ref Documentation provided to EFSA No. 4; cited from earlier work
[7] = 10 h post dosing; ref Felgines et al. (2000); cited from earlier work
Pig caecum = conditions: anaerobic incubation 0-24 h; ref Labib et al. (2004); cited from earlier work
[8] = system: Intestinal bacteria isolated from human faeces; conditions: 5 mg flavonoids in 50 mL broth, 2 days, anaerobic; ref Kim et al. (1998); cited from earlier work
ERβ and ERα = conditions: in vitro; ref Helle et al. (2015); cited from earlier work
CYP450 isoforms = conditions: read-out: IC50 or Ki values; certain CYP450 isoforms; ref Lu et al. (2011); cited from earlier work
CYP3A4 = conditions: testosterone (10 μM); ref Lu et al. (2011); cited from earlier work
CYP2C19 = conditions: ref Lu et al. (2011); cited from earlier work
simvastatin metabolism = conditions: rat and human hepatocytes and microsomes; ref Ubeaud et al. (1999); cited from earlier work
[9] = target: simvastatin metabolism in human liver microsomes; conditions: ref Ubeaud et al. (1999); cited from earlier work
[10] = system: quinine metabolism in human liver microsomes; conditions: substrate quinine; ref Fasinu et al. (2013), Ho et al. (2001); cited from earlier work
[11] = system: felodipine metabolism by pig intestinal tissue slices; conditions: ref Fasinu et al. (2010); cited from earlier work
Wistar rats [12] = conditions: ref Selvam and Kaliyaperumal (2015), cited from earlier work
Wistar rats [13] = conditions: 200 mg/kg bw per day, 20 weeks, gavage, male rats; ref Ganapathy et al. (2008); cited from earlier work
[14] = system: human peripheral blood lymphocytes; assay: In vitro micronucleus assay with FISH analysis

## O=C1CC(c2ccc(O)cc2)Oc2cc(O)cc(O)c21 (stereo not drawn) [naringenin, 4H‐1‐Benzopyran‐4‐one, 2,3‐dihydro‐5,7‐dihydroxy‐2‐(4‐hydroxyphenyl)‐]
[1]
  octanol/water partition coefficient: 2.52
Stability as powder
  time remaining stable: ~2 years
Stability in solution; 25 ± 2°C, 60 ± 5% RH
  time stable when dissolved in propylene glycol: at least 4 months
Stability in solution; aqueous buffer solutions (50 mg/kg) pH 3, 5, 7 at 90°C
  time for which stability was demonstrated: up to 8 h
Wistar rats [2]; 500 mg/kg bw per day
  % MNPCE frequency: 0.06 ± 0.01%
Wistar rats [2]; 2000 mg/kg bw per day
  % MNPCE frequency: 0.06 ± 0.02%
Wistar rats [2]; gavage at 0, 24 and 45 h, male and female rats
  maximum tolerated dose (MTD): 2000 mg/kg bw per day
Wistar rats [2]; mid‐dose (1000 mg/kg bw per day), male rats, blood 3 h after last administration
  % MNPCE frequency: 0.08 ± 0.01%
Sprague Dawley rats; 20,000 mg/kg feed (G3)
  mean pre-coital interval: 7.6 days
Sprague Dawley rats; all dose groups
  clinical signs, mortality, morbidity: No clinical signs of toxicity, no mortality or morbidity
Sprague Dawley rats; females
  dose up to which no toxicity was produced: ≤ 2724 mg/kg bw per day
Sprague Dawley rats; males
  dose up to which no toxicity was produced: ≤ 2205 mg/kg bw per day
Sprague Dawley rats; males 29 days, females 51–62 days
  dietary concentration up to which no toxicity was produced: up to 25,000 mg/kg feed
[3]; 150 mg
  AUC0‐24h: 67.61 ± 24.26 µM·h
  T max: 2 h
  half-life in plasma: 3 h
[3]; 150 mg, listed as Nar‐A
  T max: 3.2 ± 0.7 h
[3]; 600 mg
  AUC0‐24h: 199.05 ± 24.36 µM·h
  T max: 2 h
  half-life in plasma: 2.65 h
[3]; 600 mg, listed as NAR‐A
  T max: 2.4 ± 0.7 h
[4]; 3.8 mg (14 μmol), tomato paste/oil
  C max: 32 ± 8 ng/mL
[4]; 3.8 mg, tomato paste test meal
  unconjugated naringenin in plasma: did not find unconjugated naringenin in plasma samples
[4]; 3.8 mg, tomato paste/oil
  Plasma half-life: Decline by 2 h and later
[5]; after orange fruit (400 g)
  proportion of naringenin excreted in the urine: 12.9%
[5]; after pasteurised orange juice (719 g)
  proportion of naringenin excreted in the urine: 20.3%
[6]
  glucuronic acid and sulfate conjugates as share of the dose: ~ 20 % of the dose
[7]
  naringenin in caecal contents: 15 μmol/caecum
Pig caecum
  Results: microbial transformation products: Naringenin was transformed to 3‐(4‐hydroxyphenyl)‐propionic acid and 3‐phenylpropionic acid
[8]
  Results: bacterial metabolism: transformed to phenolic acids
ERβ and ERα
  affinity for oestrogen receptors: stronger affinity with ERβ than ERα
CYP450 isoforms
  IC50: ~10 µM
CYP3A4
  IC50: […]
CYP2C19
  IC50: < 5 µM
Simvastatin metabolism
  Ki: 5 to 30 µM
[9]
  Ki: 23 µM
[10]
  IC50: 139 to 188 µM
[11]
  IC50: 180 µM
Wistar rats [12]; Gavage, M, 10/group, arithmetic method
  LD50: 340 mg/kg bw
Wistar rats [12]; rats, considered not reliable by the Panel
  LD50: about 330 mg/kg bw
Wistar rats [13]
  assessed biochemical parameters in stomach and liver: no significant effects
[14]; 4‐h treatment with or without S9‐mix, naringenin 75, 200 and 250 μg/mL
  MN centromere-negative (FISH analysis): > 64%
[14]; 125, 150, 200 μg/mL (4 h + 24 h, +S9)
  Result: Positive FISH analysis indicates that naringenin induced micronuclei by a clastogenic mechanism
[14]; 125, 150, 200, 250 μg/mL (4 h + 24 h, –S9)
  Result: Positive FISH analysis indicates that naringenin induced micronuclei by a clastogenic mechanism
[14]; 24 h + 24 h treatment
  MNBN frequency: no statistically significant increase
